Results taken from ChEMBL document CHEMBL1127482 (J Med Chem, 1994).
pIC50: −log10 of the molar value. *1 amine or outer side, *2 acyl side, *3 side chain or, on linkers, in order; H or OH if unused. Where a SMILES comes first, the peptide text is derived from it. Bridges are numbered along the chain shown (N, C = ends). X1 = O=C(CC1(S[*:2])CCCCC1)[*:1]; X4 = C[C@H](S[*:2])C(=O)[*:1]

Columns and labels:
[1] = organism: Homo sapiens; experiment: Inhibition of 10 uM ADP induced platelet aggregation in human platelet rich citreated plasma (PRP); assay type: functional
In short: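 Aggregation is read as the increase in light transmission in an aggregometer, with platelets used within 3 h of collection. IC50 comes from regression of dose-response curves for inhibition of maximal aggregation, adjusted against a standard run in each experiment.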

[2] = molecular target: Integrin alpha-V/beta-5 (Homo sapiens, UniProt P06756+P18084); experiment: Binding affinity against integrin alpha V-beta5 in enzyme linked immunosorbent assay (ELISA); assay type: protein-complex assay
Sequence of Integrin alpha-V/beta-5 (P06756 31-889 limits assumed): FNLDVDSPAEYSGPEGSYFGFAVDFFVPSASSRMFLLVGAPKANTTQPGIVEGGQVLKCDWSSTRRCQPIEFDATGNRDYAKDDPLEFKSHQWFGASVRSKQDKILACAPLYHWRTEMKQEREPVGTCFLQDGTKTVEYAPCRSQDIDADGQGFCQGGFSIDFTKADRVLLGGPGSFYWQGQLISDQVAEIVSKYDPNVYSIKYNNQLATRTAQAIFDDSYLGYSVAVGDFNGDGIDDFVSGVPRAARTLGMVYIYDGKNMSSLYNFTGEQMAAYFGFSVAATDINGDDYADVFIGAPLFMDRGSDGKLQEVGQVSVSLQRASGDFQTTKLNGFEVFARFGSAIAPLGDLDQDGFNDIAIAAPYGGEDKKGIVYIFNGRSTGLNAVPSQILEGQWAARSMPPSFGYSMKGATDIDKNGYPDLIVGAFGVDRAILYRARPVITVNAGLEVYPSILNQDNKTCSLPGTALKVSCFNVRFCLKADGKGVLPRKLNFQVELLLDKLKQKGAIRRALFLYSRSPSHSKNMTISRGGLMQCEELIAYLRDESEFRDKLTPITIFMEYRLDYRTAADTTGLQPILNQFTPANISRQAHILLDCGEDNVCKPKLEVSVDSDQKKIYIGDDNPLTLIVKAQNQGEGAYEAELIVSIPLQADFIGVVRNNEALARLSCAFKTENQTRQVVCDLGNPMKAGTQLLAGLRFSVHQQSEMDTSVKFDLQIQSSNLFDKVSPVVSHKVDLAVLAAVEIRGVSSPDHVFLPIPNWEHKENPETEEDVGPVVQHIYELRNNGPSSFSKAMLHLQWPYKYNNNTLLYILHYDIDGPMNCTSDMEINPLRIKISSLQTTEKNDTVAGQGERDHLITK
Sequence of Integrin alpha-V/beta-5 (P06756 891-1048 limits assumed): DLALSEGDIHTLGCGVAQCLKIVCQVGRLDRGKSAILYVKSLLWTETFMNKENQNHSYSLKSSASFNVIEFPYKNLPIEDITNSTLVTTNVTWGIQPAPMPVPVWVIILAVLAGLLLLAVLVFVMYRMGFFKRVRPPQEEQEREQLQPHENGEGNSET
Sequence of Integrin alpha-V/beta-5 (P18084 24-799 limits assumed): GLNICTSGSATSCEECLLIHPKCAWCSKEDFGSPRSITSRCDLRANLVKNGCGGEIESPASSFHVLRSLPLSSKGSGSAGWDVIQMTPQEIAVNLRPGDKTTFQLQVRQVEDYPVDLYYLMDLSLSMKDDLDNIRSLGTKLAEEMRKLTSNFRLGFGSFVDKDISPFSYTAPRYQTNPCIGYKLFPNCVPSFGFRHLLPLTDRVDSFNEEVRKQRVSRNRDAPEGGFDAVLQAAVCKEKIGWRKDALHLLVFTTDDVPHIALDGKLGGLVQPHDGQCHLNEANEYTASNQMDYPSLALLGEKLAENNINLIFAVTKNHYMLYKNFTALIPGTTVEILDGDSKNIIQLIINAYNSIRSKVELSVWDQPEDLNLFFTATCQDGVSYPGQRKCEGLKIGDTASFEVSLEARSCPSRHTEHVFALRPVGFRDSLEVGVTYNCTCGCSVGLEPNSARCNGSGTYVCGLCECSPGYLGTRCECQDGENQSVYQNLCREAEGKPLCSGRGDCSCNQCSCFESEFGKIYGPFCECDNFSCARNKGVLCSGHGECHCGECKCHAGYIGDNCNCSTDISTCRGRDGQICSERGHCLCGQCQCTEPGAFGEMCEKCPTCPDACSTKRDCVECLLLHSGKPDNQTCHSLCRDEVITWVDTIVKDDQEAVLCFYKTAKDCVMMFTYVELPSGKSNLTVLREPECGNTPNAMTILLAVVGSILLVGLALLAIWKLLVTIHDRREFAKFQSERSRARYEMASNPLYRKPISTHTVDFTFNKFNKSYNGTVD
In short: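 It is added to wells coated with human vitronectin in 0.1 M carbonate, pH 9.6, with 10-fold serial peptide dilutions for 3 h at room temperature. Detection uses rabbit anti-VnR, HRP anti-rabbit IgG and o-phenylenediamine/H2O2.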

[3] = molecular target: Integrin alpha-IIb/beta-3 (Homo sapiens, UniProt P05106+P08514); experiment: Binding affinity against integrin alpha 2b-beta 3 in enzyme linked immunosorbent assay (ELISA); assay type: protein-complex assay
Sequence of Integrin alpha-IIb/beta-3 (P05106 27-788 limits assumed): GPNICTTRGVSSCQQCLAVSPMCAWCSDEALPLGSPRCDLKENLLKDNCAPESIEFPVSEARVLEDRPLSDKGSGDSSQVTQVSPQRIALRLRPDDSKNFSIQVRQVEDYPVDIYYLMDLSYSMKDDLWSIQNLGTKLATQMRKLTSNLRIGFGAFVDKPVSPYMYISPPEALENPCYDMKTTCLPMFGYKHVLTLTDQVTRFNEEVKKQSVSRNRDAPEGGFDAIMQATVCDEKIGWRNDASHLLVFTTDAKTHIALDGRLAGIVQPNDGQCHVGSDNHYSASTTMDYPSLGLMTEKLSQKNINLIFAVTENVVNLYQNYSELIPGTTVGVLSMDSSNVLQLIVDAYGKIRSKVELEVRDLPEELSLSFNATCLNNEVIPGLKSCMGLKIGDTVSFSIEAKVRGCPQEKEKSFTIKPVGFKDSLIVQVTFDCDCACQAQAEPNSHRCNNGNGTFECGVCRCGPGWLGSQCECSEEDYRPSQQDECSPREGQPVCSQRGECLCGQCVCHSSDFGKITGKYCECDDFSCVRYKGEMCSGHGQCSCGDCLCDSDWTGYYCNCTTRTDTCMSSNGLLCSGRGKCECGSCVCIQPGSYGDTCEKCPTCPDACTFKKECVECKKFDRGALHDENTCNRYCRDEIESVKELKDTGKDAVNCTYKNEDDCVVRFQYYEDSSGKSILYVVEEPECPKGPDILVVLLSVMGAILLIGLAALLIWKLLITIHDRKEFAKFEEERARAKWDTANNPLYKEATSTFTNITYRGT
Sequence of Integrin alpha-IIb/beta-3 (P08514 32-887 limits assumed): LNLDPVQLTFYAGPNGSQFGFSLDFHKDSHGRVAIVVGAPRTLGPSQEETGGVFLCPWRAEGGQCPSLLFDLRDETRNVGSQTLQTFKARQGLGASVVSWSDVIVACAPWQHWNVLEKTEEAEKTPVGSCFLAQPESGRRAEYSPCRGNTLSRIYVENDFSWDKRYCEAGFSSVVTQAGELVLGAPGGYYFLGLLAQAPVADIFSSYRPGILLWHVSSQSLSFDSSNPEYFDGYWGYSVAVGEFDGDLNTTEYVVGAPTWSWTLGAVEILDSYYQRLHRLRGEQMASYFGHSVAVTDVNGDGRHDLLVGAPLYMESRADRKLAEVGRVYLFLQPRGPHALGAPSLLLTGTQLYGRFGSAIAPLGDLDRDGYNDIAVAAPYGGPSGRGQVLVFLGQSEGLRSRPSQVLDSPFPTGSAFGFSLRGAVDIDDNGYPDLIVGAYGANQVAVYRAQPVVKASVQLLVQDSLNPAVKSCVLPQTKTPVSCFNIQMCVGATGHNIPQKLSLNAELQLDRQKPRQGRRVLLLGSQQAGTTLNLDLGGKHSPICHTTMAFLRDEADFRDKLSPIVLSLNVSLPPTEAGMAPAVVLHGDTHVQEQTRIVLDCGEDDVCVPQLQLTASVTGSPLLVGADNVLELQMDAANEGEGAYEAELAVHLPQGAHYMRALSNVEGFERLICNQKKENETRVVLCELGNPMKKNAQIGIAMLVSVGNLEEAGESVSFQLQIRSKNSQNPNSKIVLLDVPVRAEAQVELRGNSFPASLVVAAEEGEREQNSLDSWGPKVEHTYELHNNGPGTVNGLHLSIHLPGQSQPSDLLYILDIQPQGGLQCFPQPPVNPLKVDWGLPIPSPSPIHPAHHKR
Sequence of Integrin alpha-IIb/beta-3 (P08514 891-1039 limits assumed): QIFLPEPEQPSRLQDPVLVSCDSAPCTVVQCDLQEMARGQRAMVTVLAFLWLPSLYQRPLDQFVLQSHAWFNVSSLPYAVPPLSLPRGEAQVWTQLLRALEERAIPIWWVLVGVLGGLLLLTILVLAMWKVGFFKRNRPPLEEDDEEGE
In short: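 Purified human platelet αIIbβ3 (from outdated platelets, octyl glucoside extract) in TBS with 20 mM octyl glucoside, 2 mM MgCl2 and 2 mM CaCl2 binds to plate-coated human fibrinogen (10 µg/mL in TBS) with 10-fold serial peptide dilutions for 3 h at room temperature. Bound receptor is detected with rabbit anti-αIIbβ3, then HRP anti-rabbit IgG, with o-phenylenediamine/H2O2 at pH 5.0. IC50 is reported.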

pIC50 [1] | pIC50 [2] | pIC50 [3] | Structure (SMILES)
6.15 |  |  | COc1ccc(C[C@@H]2NC(=O)[C@H](CC(=O)O)NC(=O)CNC(=O)[C@H](CCCCN)NC(=O)[C@@H]3CCCN3C(=O)[C@H](CC(N)=O)NC(=O)[C@@H](NC(C)=O)CSSC[C@@H](C(N)=O)NC(=O)[C@H](CCCN=C(N)N)NC2=O)cc1
6.77 |  |  | COc1ccc(C[C@@H]2NC(=O)[C@H](CC(=O)O)NC(=O)CNC(=O)[C@H](CCCN=C(N)N)NC(=O)[C@@H]3CCCN3C(=O)[C@H](CC(N)=O)NC(=O)[C@H](C)SSC[C@@H](C(N)=O)NC(=O)[C@H](CCCN=C(N)N)NC2=O)cc1 (NPRGDY(Me)RC-NH2; linker N-8 via X4)
6.77 | 5.31 |  | COc1ccc(C[C@@H]2NC(=O)[C@H](CC(=O)O)NC(=O)CNC(=O)[C@H](CCCN=C(N)N)NC(=O)[C@@H]3CCCN3C(=O)[C@H](CC(N)=O)NC(=O)CC3(CCCCC3)SSC[C@@H](C(N)=O)NC(=O)[C@H](CCCN=C(N)N)NC2=O)cc1 (NPRGDY(Me)RC-NH2; linker N-8 via X1)
5.12 | 5.15 |  | COc1ccc(C[C@@H]2NC(=O)[C@H](CC(=O)O)NC(=O)CNC(=O)[C@H](CCCNC(=N)N)NC(=O)[C@@H]3CCCN3C(=O)[C@H](CC(N)=O)NC(=O)[C@@H](NC(C)=O)CSSC[C@@H](C(N)=O)NC(=O)[C@H](CC(C)C)NC2=O)cc1
6.48 |  |  | CC[C@H](C)[C@@H]1NC(=O)[C@@H](NC(C)=O)CSSC[C@@H](C(N)=O)NC(=O)[C@H](CCCN=C(N)N)NC(=O)[C@H](Cc2ccc(O)cc2)NC(=O)[C@H](CC(=O)O)NC(=O)CNC(=O)[C@H](CCCN=C(N)N)NC(=O)[C@@H]2CCCN2C1=O (Ac-CIPRGDYRC-NH2; disulfide 1-9)
 | 5.11 |  | COc1ccc(C[C@@H]2NC(=O)[C@H](CC(=O)O)NC(=O)CNC(=O)[C@H](CCCNC(=N)N)NC(=O)[C@@H]3CCCN3C(=O)[C@H](CC(N)=O)NC(=O)[C@@H](NC(C)=O)CSSC[C@@H](C(N)=O)NC(=O)[C@H](CCCN)NC2=O)cc1
6.28 | 5.00 |  | COc1ccc(C[C@@H]2NC(=O)[C@H](CC(=O)O)NC(=O)CNC(=O)[C@H](CCCNC(=N)N)NC(=O)[C@@H](Cc3ccc(O)cc3)NC(=O)CNC(=O)[C@@H](NC(=O)[C@@H](N)CCCNC(=N)N)C3(CCCCC3)SSC[C@@H](C(=O)N[C@@H](CCCNC(=N)N)C(=O)O)NC(=O)[C@H](CCCNC(=N)N)NC2=O)cc1
 | 5.24 |  | COc1ccc(C[C@@H]2NC(=O)[C@H](CC(=O)O)NC(=O)CNC(=O)[C@H](CCCNC(=N)N)NC(=O)[C@@H]3CCCN3C(=O)[C@H](CC(N)=O)NC(=O)[C@@H](NC(C)=O)CSSC[C@@H](C(N)=O)NC(=O)[C@H](CCCCN)NC2=O)cc1
7.00 | 5.00 |  | CCCCOc1ccc(C[C@@H]2NC(=O)[C@H](CC(=O)O)NC(=O)CNC(=O)[C@H](CCCNC(=N)N)NC(=O)[C@@H]3CCCN3C(=O)[C@H](CC(N)=O)NC(=O)[C@@H](NC(C)=O)CSSC[C@@H](C(N)=O)NC(=O)[C@H](CCCNC(=N)N)NC2=O)cc1
 | 5.63 |  | COc1ccc(C[C@@H]2NC(=O)[C@H](CC(=O)O)NC(=O)CNC(=O)[C@H](CCCN=C(N)N)NC(=O)[C@@H]3CCCN3C(=O)[C@H](CC(N)=O)NC(=O)[C@@H](NC(C)=O)C3(CCCCC3)SSC[C@@H](C(N)=O)NC(=O)[C@H](CCCN=C(N)N)NC2=O)cc1 [listing 1 of 2 here]
6.16 |  |  | CC(C)[C@H]1NC(=O)[C@H](CC(=O)O)NC(=O)CNC(=O)[C@H](CCCN=C(N)N)NC(=O)[C@@H](Cc2c[nH]cn2)NC(=O)CNC(=O)[C@@H](N)CCC/N=C(/N)NC(=O)[C@H](N)C2(CCCCC2)SSC[C@@H](C(=O)N[C@@H](CCCN=C(N)N)C(=O)O)NC(=O)[C@H](CCCN=C(N)N)NC1=O
 | 5.02 |  | COc1ccc(C[C@@H]2NC(=O)[C@H](CC(=O)O)NC(=O)CNC(=O)[C@H](CCCNC(=N)N)NC(=O)[C@@H]3CCCN3C(=O)[C@H](CC(N)=O)NC(=O)[C@@H](NC(C)=O)CSSC[C@@H](C(N)=O)NC(=O)[C@H](CCC(=O)O)NC2=O)cc1
6.00 |  |  | COc1ccc(C[C@@H]2NC(=O)[C@H](CC(=O)O)NC(=O)CNC(=O)[C@H](CCCN=C(N)N)NC(=O)[C@H](Cc3c[nH]cn3)NC(=O)[C@H](CC(N)=O)NC(=O)[C@@H](NC(=O)[C@@H](N)CCCN=C(N)N)C3(CCCCC3)SSC[C@@H](C(=O)N[C@@H](CCCN=C(N)N)C(=O)O)NC(=O)[C@H](CCCN=C(N)N)NC2=O)cc1
 | 5.77 |  | COc1ccc(C[C@@H]2NC(=O)[C@H](CC(=O)O)NC(=O)CNC(=O)[C@H](CCCNC(=N)N)NC(=O)[C@@H]3CCCN3C(=O)CNC(=O)[C@@H](NC(=O)[C@@H](N)CCCNC(=N)N)C3(CCCCC3)SSC[C@@H](C(=O)N[C@@H](CCCNC(=N)N)C(=O)O)NC(=O)[C@H](CCCNC(=N)N)NC2=O)cc1
 | 5.05 |  | COc1ccc(C[C@@H]2NC(=O)[C@H](CC(=O)O)NC(=O)CNC(=O)[C@H](CCCNC(=N)N)NC(=O)[C@@H]3CCCN3C(=O)[C@H](CC(N)=O)NC(=O)[C@@H](NC(C)=O)CSSC[C@@H](C(N)=O)NC(=O)[C@H](C)NC2=O)cc1
 | 5.08 |  | CC(C)C[C@@H]1NC(=O)[C@H](CC(=O)O)NC(=O)CNC(=O)[C@H](CCCNC(=N)N)NC(=O)[C@H](Cc2c[nH]cn2)NC(=O)CNC(=O)[C@H](NC(=O)CN)C(C)(C)SSC[C@@H](C(=O)N[C@@H](C)C(=O)O)NC(=O)[C@H](CCCNC(=N)N)NC1=O (stereo in doubt; 1)
 | 5.52 |  | COc1ccc(C[C@@H]2NC(=O)[C@H](CC(=O)O)NC(=O)CNC(=O)[C@H](CCCN=C(N)N)NC(=O)[C@@H]3CCCN3C(=O)[C@H](CC(N)=O)NC(=O)CCSSC[C@@H](C(N)=O)NC(=O)[C@H](CCCN=C(N)N)NC2=O)cc1
6.82 |  |  | COc1ccc(C[C@@H]2NC(=O)[C@H](CC(=O)O)NC(=O)CNC(=O)[C@H](CCCN=C(N)N)NC(=O)[C@@H]3CCCN3C(=O)[C@H](CC(N)=O)NC(=O)[C@@H](NC(C)=O)C3(CCCCC3)SSC[C@@H](C(N)=O)NC(=O)[C@H](CCCN=C(N)N)NC2=O)cc1 [listing 2 of 2 here]
5.56 | 5.14 |  | COc1ccc(C[C@@H]2NC(=O)[C@H](CC(=O)O)NC(=O)CNC(=O)[C@H](CCCN=C(N)N)NC(=O)[C@H](Cc3c[nH]cn3)NC(=O)[C@H](CC(=O)O)NC(=O)[C@@H](NC(=O)[C@@H](N)CCCN=C(N)N)C3(CCCCC3)SSC[C@@H](C(=O)N[C@@H](CCCN=C(N)N)C(=O)O)NC(=O)[C@H](CCCN=C(N)N)NC2=O)cc1
6.22 |  |  | N=C(N)NCCC[C@H](NC(=O)[C@@H]1CSSC2(CCCCC2)[C@H](NC(=O)[C@@H](N)CCCNC(=N)N)C(=O)NCC(=O)N[C@@H](Cc2c[nH]cn2)C(=O)N[C@@H](CCCNC(=N)N)C(=O)NCC(=O)N[C@@H](CC(=O)O)C(=O)N[C@@H](CCc2ccccc2)C(=O)N[C@@H](CCCNC(=N)N)C(=O)N1)C(=O)O
6.01 |  |  | NC(N)=NCCC[C@H](NC(=O)[C@@H]1CSSC2(CCCCC2)[C@H](NC(=O)[C@@H](N)CCCN=C(N)N)C(=O)NCC(=O)N[C@@H](Cc2c[nH]cn2)C(=O)N[C@@H](CCCN=C(N)N)C(=O)NCC(=O)N[C@@H](CC(=O)O)C(=O)N[C@@H](Cc2ccc(O)cc2)C(=O)N[C@@H](CCCN=C(N)N)C(=O)N1)C(=O)O
6.32 |  |  | CCCCOc1ccc(C[C@@H]2NC(=O)[C@H](CC(=O)O)NC(=O)CNC(=O)[C@H](CCCN=C(N)N)NC(=O)[C@@H]3CCCN3C(=O)[C@H]([C@@H](C)CC)NC(=O)[C@@H](NC(C)=O)CSSC[C@@H](C(N)=O)NC(=O)[C@H](CCCN=C(N)N)NC2=O)cc1
 |  | 6.82 | CC(C)C[C@@H]1NC(=O)[C@H](CC(=O)O)NC(=O)CNC(=O)[C@H](CCCNC(=N)N)NC(=O)[C@H](Cc2c[nH]cn2)NC(=O)CNC(=O)[C@H](NC(=O)CN)C(C)(C)SSC[C@@H](C(=O)N[C@@H](C)C(=O)O)NC(=O)[C@H](CCCNC(=N)N)NC1=O (stereo in doubt; 2)
 | 5.46 |  | COc1ccc(C[C@@H]2NC(=O)[C@H](CC(=O)O)NC(=O)CNC(=O)[C@H](CCCNC(=N)N)NC(=O)[C@@H]3CCCN3C(=O)[C@H](CC(N)=O)NC(=O)[C@@H](NC(C)=O)CSSC[C@@H](C(N)=O)NC(=O)[C@H](CCCNC(N)=O)NC2=O)cc1
6.07 | 5.06 |  | COc1ccc(C[C@@H]2NC(=O)[C@H](CC(=O)O)NC(=O)CNC(=O)[C@H](CCCNC(=N)N)NC(=O)[C@H](Cc3ccc(O)cc3)NC(=O)CNC(=O)[C@@H](NC(=O)[C@@H](N)CCCNC(=N)N)C3(CCCCC3)SSC[C@@H](C(=O)N[C@@H](CCCNC(=N)N)C(=O)O)NC(=O)[C@H](CCCNC(=N)N)NC2=O)cc1
6.02 | 5.18 |  | COc1ccc(C[C@@H]2NC(=O)[C@H](CC(=O)O)NC(=O)CNC(=O)[C@H](CCCN=C(N)N)NC(=O)[C@H](Cc3c[nH]cn3)NC(=O)[C@H](CO)NC(=O)[C@@H](NC(=O)[C@@H](N)CCCN=C(N)N)C3(CCCCC3)SSC[C@@H](C(=O)N[C@@H](CCCN=C(N)N)C(=O)O)NC(=O)[C@H](CCCN=C(N)N)NC2=O)cc1
6.40 |  |  | COc1ccc(C[C@@H]2NC(=O)[C@H](CC(=O)O)NC(=O)CNC(=O)[C@H](CCCN=C(N)N)NC(=O)[C@@H](Cc3c[nH]cn3)NC(=O)CNC(=O)[C@@H](NC(=O)[C@@H](N)CCCN=C(N)N)C3(CCCCC3)SSC[C@@H](C(=O)N[C@@H](CCCN=C(N)N)C(=O)O)NC(=O)[C@H](CCCN=C(N)N)NC2=O)cc1
 | 5.00 |  | CC[C@H](C)[C@@H]1NC(=O)[C@@H](NC(=O)[C@@H](N)CCCN=C(N)N)C2(CCCCC2)SSC[C@@H](C(=O)N[C@@H](CCCN=C(N)N)C(=O)O)NC(=O)[C@H](CCCN=C(N)N)NC(=O)[C@H](Cc2ccc(OC)cc2)NC(=O)[C@H](CC(=O)O)NC(=O)CNC(=O)[C@H](CCCN=C(N)N)NC(=O)[C@H](Cc2c[nH]cn2)NC1=O
